Test results as given in ChEMBL document CHEMBL2146466, “Evaluation of dimerization-inhibitory activities of cyclic peptides containing a β-hairpin loop sequence of the EGF receptor” (2012).
Calls of active or inactive are those of the source. No cut-off for these calls is given here. Where a SMILES comes first, the peptide text is derived from it.

Legend:
[1] = target: Epidermal growth factor receptor (Homo sapiens) (UniProt P00533); experiment: Inhibition of human recombinant EGF receptor autophosphorylation expressed in A431 cells at 1 nM after 5 mins by immunoblotting analysis; format: cell-based; settings: A-431
Outline: (§1)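 A431 cells were seeded at 1×10^4/well, grown 4 days, then starved 24 h in serum-free medium with 1 mg/mL BSA. Cells were given peptide or PBS for 1 h at 37 °C, then 100 ng/mL human EGF for 5 min. Lysates in NP-40 buffer were diluted to 500 µg/mL protein and run on SDS-PAGE. Blots were probed with anti-EGFR pY1068, then stripped and re-probed for total EGFR. Mean of two independent experiments in duplicate.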

[2] = target: Epidermal growth factor receptor (Homo sapiens) (UniProt P00533); experiment: Inhibition of human recombinant EGF receptor autophosphorylation expressed in A431 cells at 10 uM after 5 mins by immunoblotting analysis; format: cell-based; settings: A-431; outline: as §1
A-431 = experiment: Antiproliferative activity against human A431 cells at 10 uM after 3 days by WST-8 assay; format: functional; settings: A-431, 72 h
Outline: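 A431 cells in DMEM with 10% FBS were seeded at 5×10^3 cells/well and grown 24 h at 37 °C, 5% CO₂. Peptide at 10 µM, or distilled water as the 100% growth control, was added and cells were re-incubated 24 h for three consecutive days. WST-8 was then added for 90 min and absorbance read at 450 nm (reference 655 nm). Six replicate wells, three independent repeats; mean ± SD.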

[3] = target: Epidermal growth factor receptor (Homo sapiens) (UniProt P00533); experiment: Human recombinant EGF receptor dimer amount expressed in A431 cells at 10 uM after 10 mins by immunoblotting analysis relative to control; settings: A-431
[4] = target: Epidermal growth factor receptor (Homo sapiens) (UniProt P00533); experiment: Inhibition of human recombinant EGF receptor dimerization expressed in A431 cells at 10 uM after 10 mins by immunoblotting analysis relative to CYNPTTYQMC; format: cell-based; settings: A-431
[5] = target: Epidermal growth factor receptor (Homo sapiens) (UniProt P00533); experiment: Inhibition of human recombinant EGF receptor dimerization expressed in A431 cells at 10 uM after 10 mins by immunoblotting analysis relative to control; format: cell-based; settings: A-431
Outline: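 Confluent A431 cells were solubilized in 20 mM HEPES pH 7.4 with 1% Triton X-100, 10% glycerol, 1 mM EGTA and 1 mM PMSF, and the extract was spun at 250,000×g. Supernatant at 2 µg/µL protein was pre-treated 60 min with 10 µM peptide, then given 0.21 µM human EGF for 10 min. Cross-linking was with 1 mM BS³ for 10 min, quenched with glycine. Dimer and monomer were resolved by SDS-PAGE and anti-EGFR immunoblot, with ECL quantification. Dimer without peptide was set to 1.0; mean ± SD of at least three experiments in duplicate.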

Chain of Epidermal growth factor receptor (Homo sapiens) (P00533 whole entry): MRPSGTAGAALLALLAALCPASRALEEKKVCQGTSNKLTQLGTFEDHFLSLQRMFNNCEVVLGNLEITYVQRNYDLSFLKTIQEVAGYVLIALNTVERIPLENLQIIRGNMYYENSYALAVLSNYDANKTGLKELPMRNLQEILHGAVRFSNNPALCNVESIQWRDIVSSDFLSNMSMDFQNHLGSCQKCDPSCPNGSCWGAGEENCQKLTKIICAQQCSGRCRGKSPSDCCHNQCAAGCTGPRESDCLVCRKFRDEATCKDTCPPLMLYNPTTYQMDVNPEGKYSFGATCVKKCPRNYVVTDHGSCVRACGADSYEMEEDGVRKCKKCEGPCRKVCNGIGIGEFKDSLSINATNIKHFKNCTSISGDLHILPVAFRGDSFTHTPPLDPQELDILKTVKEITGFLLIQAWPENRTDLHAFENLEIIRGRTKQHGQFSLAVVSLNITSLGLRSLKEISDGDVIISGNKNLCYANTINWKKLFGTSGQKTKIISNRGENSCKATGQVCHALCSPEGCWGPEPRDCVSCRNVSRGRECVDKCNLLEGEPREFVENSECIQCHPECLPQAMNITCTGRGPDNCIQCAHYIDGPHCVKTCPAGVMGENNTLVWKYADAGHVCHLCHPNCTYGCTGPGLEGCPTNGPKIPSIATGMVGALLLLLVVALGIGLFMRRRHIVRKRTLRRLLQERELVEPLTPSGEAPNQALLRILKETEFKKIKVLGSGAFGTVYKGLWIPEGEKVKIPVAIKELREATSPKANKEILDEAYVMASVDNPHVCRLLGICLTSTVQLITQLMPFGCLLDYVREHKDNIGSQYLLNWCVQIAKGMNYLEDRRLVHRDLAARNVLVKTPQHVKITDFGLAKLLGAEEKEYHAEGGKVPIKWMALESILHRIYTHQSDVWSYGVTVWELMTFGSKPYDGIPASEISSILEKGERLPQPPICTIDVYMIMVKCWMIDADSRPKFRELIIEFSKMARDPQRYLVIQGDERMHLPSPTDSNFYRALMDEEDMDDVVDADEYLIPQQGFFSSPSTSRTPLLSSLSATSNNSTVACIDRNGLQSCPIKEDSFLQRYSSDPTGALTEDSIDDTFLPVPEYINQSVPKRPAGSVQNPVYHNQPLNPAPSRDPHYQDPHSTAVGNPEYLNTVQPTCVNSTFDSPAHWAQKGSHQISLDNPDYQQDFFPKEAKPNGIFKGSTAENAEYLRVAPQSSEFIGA

Molecule	inhibition [1] [%]	inhibition [2]	residual activity [3] [%]	inhibition [4] [%]	inhibition [5]	cell proliferation (% of vehicle) at 10 µM (A-431) [%]
CSCC[C@@H]1NC(=O)[C@H](CCC(N)=O)NC(=O)[C@H](Cc2ccc(O)cc2)NC(=O)[C@@H]2CSSC[C@H](NC(=O)[C@H](Cc3ccc(O)cc3)NC(=O)[C@@H](N)CSSC[C@@H](C(=O)O)NC1=O)C(=O)N1CCC[C@H]1C(=O)N[C@@H]([C@@H](C)O)C(=O)N2 (HELM PEPTIDE1{C.Y.C.P.T.C.Y.Q.M.C}$PEPTIDE1,PEPTIDE1,1:R3-10:R3|PEPTIDE1,PEPTIDE1,3:R3-6:R3$$$V2.0)	–	–	83	65	–	–
CSCC[C@H](NC(=O)[C@H](CCC(N)=O)NC(=O)[C@H](Cc1ccc(O)cc1)NC(=O)[C@@H]1CSSC[C@H](NC(=O)[C@H](Cc2ccc(O)cc2)NC(=O)[C@@H](N)CC(C)C)C(=O)N2CCC[C@H]2C(=O)N[C@@H]([C@@H](C)O)C(=O)N1)C(=O)N[C@@H](CC(=O)O)C(=O)O (HELM PEPTIDE1{L.Y.C.P.T.C.Y.Q.M.D}$PEPTIDE1,PEPTIDE1,3:R3-6:R3$$$V2.0)	–	–	90	32	–	–
CSCC[C@@H]1NC(=O)[C@H](CCC(N)=O)NC(=O)[C@H](Cc2ccc(O)cc2)NC(=O)[C@H]([C@@H](C)O)NC(=O)[C@H]([C@@H](C)O)NC(=O)[C@@H]2CCCN2C(=O)[C@H](CC(N)=O)NC(=O)[C@H](Cc2ccc(O)cc2)NC(=O)[C@@H](NC(=O)[C@H](CCSC)NC(=O)[C@H](CC(C)C)NC(=O)[C@@H]2CCCN2)CSSC[C@@H](C(=O)O)NC1=O (HELM PEPTIDE1{P.L.M.C.Y.N.P.T.T.Y.Q.M.C}$PEPTIDE1,PEPTIDE1,4:R3-13:R3$$$V2.0)	–	–	–	–	Active	–
H-LVYNKLTFQLEPNPHTK-OH	–	–	–	–	–	95

Now from value to molecule, other results behind:

inhibition [1] [%]	inhibition [2]	residual activity [3] [%]	inhibition [4] [%]	inhibition [5]	Molecule	cell proliferation (% of vehicle) at 10 µM (A-431) [%]
45	70%	68	–	–	CSCC[C@H]1NC(=O)[C@H](N)CSSC[C@H](C(=O)O)NC(=O)[C@@H](Cc2ccc(O)cc2)NC(=O)[C@@H](CC(N)=O)NC(=O)[C@H]2CCCN2C(=O)[C@@H]([C@H](C)O)NC(=O)[C@@H]([C@H](C)O)NC(=O)[C@@H](Cc2ccc(O)cc2)NC(=O)[C@@H](CCC(N)=O)NC1=O	81
–	Active	69	–	–	CSCC[C@@H]1NC(=O)[C@H](CCC(N)=O)NC(=O)[C@H](Cc2ccc(O)cc2)NC(=O)[C@H]([C@@H](C)O)NC(=O)[C@H]([C@@H](C)O)NC(=O)[C@@H]2CCCN2C(=O)[C@H](CC(N)=O)NC(=O)[C@H](Cc2ccc(O)cc2)NC(=O)[C@@H](N)CSSC[C@@H](C(=O)O)NC1=O	84
